# Screening data: PubChem BioAssay, several laboratories
# In the library only some 2.1% were active in any assay of this set; here they are far more common.
# INS promoter inh: TRM-6 insulin promoter activity inhibition; AID 1273; inhibition, % at 2 µM; 0.9% of 130,000 active; TRM-6 cells (human fetal islet line), insulin promoter-eGFP reporter, imaging; reporter expression induced with tamoxifen;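 active means inhibition above the mean plus 3 SD, with well images judged a real hit on visual review, cut at about 60% in these data, passing the limit was not always enough; inconclusive means inhibition over the cutoff but images rejected on review; inactive means inhibition not above the cutoff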
# Arbovirus anti: blocks arbovirus infection | arbovirus infection cell-based antiviral screen | inhibition, % at 10 µM | 0.37% of 200,000 active | AID 1251; in the data active means inhibition above about 30%
# PKD1 kinase inh: blocks activity of human protein kinase D1; inhibition, % (concentration not given with the values); Q15139; PKD1 kinase fluorescence polarization assay; 0.056% of 200,000 active; in the data active means inhibition above about 50%
# RBBP9 inh: inhibitors of human serine hydrolase RBBP9. AID 1515. inhibition, % at 7.94 µM. O75884. recombinant RBBP9, FP-Rh probe fluorescence polarization. 0.2% of 220,000 active;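 active means inhibition above the campaign mean of all tested compounds plus 3 SD, cut at about 14% in these data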;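 further: plate controls were DMSO wells with RBBP9 for no effect and wells lacking RBBP9 protein for full effect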
# Target sequence (O75884 whole entry, looked up): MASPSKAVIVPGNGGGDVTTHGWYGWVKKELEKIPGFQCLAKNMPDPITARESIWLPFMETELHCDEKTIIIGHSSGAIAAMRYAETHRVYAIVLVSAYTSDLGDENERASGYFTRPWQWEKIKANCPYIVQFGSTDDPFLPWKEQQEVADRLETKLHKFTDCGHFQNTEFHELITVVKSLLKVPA
#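 Test system: recombinant human RBBP9; Timing: 30 min then 45 min, 25 °C; Detection: fluorescence polarization; Control set: RBBP9 with DMSO as uninhibited control, no-protein wells as full inhibition; Compound dosing: one concentration, 7.94 µM nominal, 0.794% DMSO; Probe or stimulus: FP-Rh activity-based probe, 375 nM before mixing.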
# Insulin prom up: MIN6 insulin promoter up-regulation; MIN6 insulin promoter-GFP reporter, high-content imaging; stronger effect = higher value; 0.3% of 190,000 active; z-score at 5 µM;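 active means z-score above 3 at 5 µM with at least 500 cells counted in the well; inconclusive means wells under 500 cells, flagged as cytotoxic or low count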
# Autophagy mod: autophagy modulation, high-content screen | AID 463193 | MEF GFP-LC3 puncta imaging; test concentration mostly 10 µM | 0.98% of 190,000 active | calls only at 10 µM (by protocol);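 active means percentage of spot-positive cells more than 3 SD above its plate mean, without a fluorescence outlier flag or 80% toxicity; inconclusive means no clear call, values can overlap the other calls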;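 further: spot-positive cell cutoff set from DMSO-treated cells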
# RBBP9 inh conf: confirmation of human RBBP9 inhibitors | shares compounds with RBBP9 inh | recombinant RBBP9, FP-Rh probe fluorescence polarization | inhibition, % at 7.94 µM | 36% of 410 active;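 active means inhibition above the hit cutoff derived for the primary screen, cut at about 15% in these data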;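 further: 0% = RBBP9 with DMSO and 100% = wells lacking RBBP9 protein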
# An asterisk follows results filed as active; i = inactive; ? = inconclusive; · = not tested or not shown; + = active, no number.
SMILES,INS promoter inh,Arbovirus anti,PKD1 kinase inh,RBBP9 inh,Insulin prom up,Autophagy mod,RBBP9 inh conf
O=C1c2ccccc2C(=O)N1/N=C/c1ccc(O)c(O)c1O,·,·,·,20*,0.28,·,45*
Cc1nn(-c2ccccc2)c2c1C(c1ccc([N+](=O)[O-])cc1)N1C(=N2)C(=O)Nc2ccccc21 (stereo not given),·,-6,6,-10,-1.4,i,·
CN1CCN(CC(=O)N(Cc2c(C#N)c3ccccc3n2C)c2ccccc2)CC1,-54,3,-6,-4,0.01,i,·
CCc1ccccc1OCCCOc1ccc(OC)cc1,·,16,-11,5,0.93,i,·
O=C(NCc1ccco1)C1CC(c2cccc([N+](=O)[O-])c2)=NO1 (stereo not given),·,-9,2,17*,0.24,i,4
COc1cc(-c2nc3ccccn3c2/N=C/c2ccc(F)cc2)ccc1O,·,-2,1,16*,-0.98,i,11
COc1cc(-c2ccc(Nc3ccccc3C(=O)O)c(OC)c2)ccc1Nc1ccccc1C(=O)O,·,·,·,24*,-0.16,·,46*
CNC(=O)CSCc1c(F)cccc1Cl,?,-3,1,3,·,i,·
CC1CN(C(=O)N(C)C)CCN1C(=O)N(C)C (stereo not given),-77,-7,-8,-11,-0.31,i,·
COCCOC(=O)C1=C(C)NC(=O)N(C(C)=O)C1c1ccc(Cl)cc1 (stereo not given),·,-2,2,15*,-0.57,i,8
Nc1cc(=O)[nH]c(SCC(=O)Nc2cc([N+](=O)[O-])ccc2Cl)n1,·,10,-3,-9,0.7,i,·
COc1ccc(-c2cc3ccccc3[nH]2)cc1,·,·,·,17*,-0.16,·,4
O=C(Cn1cnc2sc(-c3ccccc3)cc2c1=O)NCc1ccccc1,63,-32,0,2,0.71,+,·
CC1=NN(c2ccccc2)C(=O)C1C=Nc1ccc(N(C)C)cc1 (stereo not given),·,·,·,19*,-0.2,·,15*
C=CCn1c(=O)c2c(C)c(C)sc2n2c(Nc3ccc(OC)cc3)nnc12,45,10,-3,16*,0.13,i,4
Cc1cc(NC(=O)c2ccc(Cl)cc2)c(C)cc1O,-47,-5,2,0,-0.92,i,·
CCC(=O)N=c1n(C)c2ccccc2n1CCOc1ccccc1,8,-6,-7,16*,-0.12,i,6
CCc1ccc(NSc2ccccc2[N+](=O)[O-])cc1,0,2,-8,16*,-0.07,i,5
O=C(Nc1nnc(COc2ccc(Cl)cc2)s1)c1cccs1,80*,2,1,-5,-0.66,i,·
COC(=O)c1sccc1NC(=O)c1ccc(Cl)s1,-38,5,-7,-13,-0.45,i,·
O=C(c1cc2c(s1)CCCC2)n1cccn1,-291,-2,-11,42*,-0.51,i,11
Oc1ccc(NC(=S)N=Nc2c(O)[nH]c3ccc(Br)cc23)cc1,33,-35,-6,53*,-1.4,i,22*
COc1ccc(Br)cc1C1CC(=O)N2CN(C)CSC2=C1C#N (stereo not given),·,-4,-7,-6,-0.19,i,·
Nc1nc(-c2ccc(Cl)cc2)nnc1-c1ccc(Br)cc1,·,5,11,0,0.71,i,·
Cc1ccccc1NC(=O)Cc1nnc(SCC(=O)c2ccc(Br)cc2)n1C,-70,12,-6,-8,1.5,i,·
SMILES,INS promoter inh,Arbovirus anti,PKD1 kinase inh,RBBP9 inh,Insulin prom up,Autophagy mod,RBBP9 inh conf
CCC(=O)c1ccc(OCC(O)CN(C)C2CCCCC2)cc1 (stereo not given),31,-8,-2,-1,·,i,·
O=C(O)CCN=C1CCCc2ccccc2N1,21,9,-6,0,·,i,·
Cc1nc2n[nH]c(N)c2c2c1COC(C)(C)C2,22,-1,3,-16,-0.12,i,·
O=C(COC(=O)/C=C/c1cccs1)Nc1nc(-c2ccccc2)cs1,0,3,-1,-1,-1.3,i,·
COc1ccc(-n2c(Cc3cccn3C)nnc2SCC(=O)NC2CCCC2)cc1,100*,-1,-6,19*,·,i,2
CC(=O)c1sc2nc(-c3ccco3)ccc2c1N,·,·,·,21*,1,·,35*
COc1ccc(/C=C(\C#N)C(=O)OCC(=O)NC(=O)NCCC(C)C)cc1,-20,-4,-2,7,·,i,·
